Activity calls are given as the source filed them. No cut-off for these calls is given here.
How the values were obtained:
[1] = molecular target: Prothrombin (Homo sapiens) (UniProt P00734); test: Inhibition of human thrombin assessed as residual activity at < 4.3 mM by spectrophotometry
How it was run: (§1)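 Thrombin activity read spectrophotometrically as the initial rate of hydrolysis of the chromogenic substrate Spectrozyme TH, with and without benzofuran inhibitor. Residual activity is expressed relative to the uninhibited enzyme.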

[2] = molecular target: Coagulation factor X (Homo sapiens) (UniProt P00742); test: Inhibition of human factor 10a assessed as residual activity at < 4.3 mM by spectrophotometry
Chain of Coagulation factor X (Homo sapiens) (P00742 41-179 limits assumed): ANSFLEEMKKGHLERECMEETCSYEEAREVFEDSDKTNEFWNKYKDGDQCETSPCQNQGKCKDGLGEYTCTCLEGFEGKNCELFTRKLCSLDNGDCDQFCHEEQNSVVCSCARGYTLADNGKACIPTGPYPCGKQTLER
Chain of Coagulation factor X (Homo sapiens) (P00742 235-488 limits assumed): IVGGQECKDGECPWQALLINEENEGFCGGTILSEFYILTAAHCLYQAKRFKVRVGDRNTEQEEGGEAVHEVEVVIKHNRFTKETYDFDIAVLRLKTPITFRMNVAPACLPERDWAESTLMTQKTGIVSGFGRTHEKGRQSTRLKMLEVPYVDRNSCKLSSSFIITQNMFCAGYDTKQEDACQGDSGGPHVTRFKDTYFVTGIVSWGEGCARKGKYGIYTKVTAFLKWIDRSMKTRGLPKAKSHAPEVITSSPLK
How it was run: (§2)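 Factor Xa activity followed by spectrophotometric measurement of the initial rate of hydrolysis of the chromogenic substrate S-2772, with and without benzofuran inhibitor. Residual activity is taken relative to the uninhibited enzyme.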

[3] = molecular target: Coagulation factor X (Homo sapiens) (UniProt P00742); test: Inhibition of human factor 10a assessed as residual activity at […] by spectrophotometry; how it was run: as §2
[4] = molecular target: Prothrombin (Homo sapiens) (UniProt P00734); test: Inhibition of human thrombin assessed as residual activity at 400 uM by spectrophotometry; how it was run: as §1
[5] = molecular target: Prothrombin (Homo sapiens) (UniProt P00734); test: Inhibition of human thrombin assessed as residual activity at 2.9 mM by spectrophotometry; how it was run: as §1
[6] = molecular target: Prothrombin (Homo sapiens) (UniProt P00734); test: Inhibition of human thrombin assessed as residual activity at 4.3 mM by spectrophotometry; how it was run: as §1
[7] = molecular target: Coagulation factor X (Homo sapiens) (UniProt P00742); test: Inhibition of human factor 10a assessed as residual activity at 2.6 mM by spectrophotometry; how it was run: as §2
[8] = molecular target: Coagulation factor X (Homo sapiens) (UniProt P00742); test: Inhibition of human factor 10a assessed as decrease in catalytic rate per uM of S-2772 hydrolysis at 2.6 mM by Michaelis-Menten analysis relative to control
How it was run: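 Factor Xa kinetics: initial rates of S-2772 hydrolysis measured spectrophotometrically at pH 7.4 and 25 °C over a range of substrate levels, with and without inhibitor. The hyperbolic dependence of rate on substrate was fitted to obtain KM and VMAX. Catalytic rate was compared with the inhibitor-free reaction.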

`CCOC(=O)c1c(C)oc2cc(OC)c(O)cc12` was tested, and the Activity [1] was “inactive” and the Activity [2] was “inactive”.
For `CCOC(=O)CCc1c(C)oc2cc(OC)c(OS(=O)(=O)O)cc12`, the Activity [1] was “inactive” and the Activity [2] was “inactive”.
With `COc1cc2oc(C)c(CCC(=O)O)c2cc1OS(=O)(=O)O` the Activity [3] was “Active”, the Activity [4] was “Active” and the Activity [5] was greater than 40%.
With `Cc1oc2cc(O)c(O)cc2c1C(=O)O` the Activity [3] was “Active”, the Activity [4] was “Active” and the Activity [5] was greater than 40%.
For `CCOC(=O)c1c(C)oc2cc(OS(=O)(=O)O)c(OS(=O)(=O)O)cc12`, the Activity [1] was “inactive” and the Activity [2] was “inactive”.
`COc1cc2oc(C)c(C(=O)O)c2cc1O` was tested, and the Activity [3] was “Active”, the Activity [4] was “Active” and the Activity [5] was greater than 40%.
For `CCOC(=O)c1c(C)oc2cc(OS(=O)(=O)O)c(OC)cc12`, the Activity [1] was “inactive” and the Activity [2] was “inactive”.
`CCOC(=O)CCc1c(C)oc2cc(OC)c(O)cc12` was tested, and the Activity [1] was “inactive” and the Activity [2] was “inactive”.
With `COc1cc2oc(C)c(CO)c2cc1O` the Activity [1] was “inactive” and the Activity [2] was “inactive”.
In the case of `COc1cc2c(C(=O)O)c(C)oc2cc1OS(=O)(=O)O`, the Activity [3] is reported as “Active”, the Activity [6] is reported as “Active” and the Activity [4] is reported as “Active”. For the same molecule, the Activity [7] was 86%, the fold change (FC) [8] was 3.6 and the Activity [5] was greater than 40%.
`COc1cc2oc(C)c(COS(=O)(=O)O)c2cc1OS(=O)(=O)O` was tested, and the Activity [1] was “inactive” and the Activity [2] was “inactive”.
In the case of `CCOC(=O)c1c(C)oc2cc(OC)c(OS(=O)(=O)O)cc12`, the Activity [1] is reported as “inactive” and the Activity [2] is reported as “inactive”.
`COc1cc2oc(C)c(CCC(=O)O)c2cc1O` was tested, and the Activity [3] was “Active”, the Activity [4] was “Active” and the Activity [7] was greater than 40%. The Activity [5] was greater than 40%.
With `CCOC(=O)c1c(C)oc2cc(O)c(OC)cc12` the Activity [1] was “inactive” and the Activity [2] was “inactive”.
In the case of `COc1cc2oc(C)c(C(=O)O)c2cc1OS(=O)(=O)O`, the Activity [3] is reported as “Active”, the Activity [4] is reported as “Active” and the Activity [7] is reported as 42%. For the same molecule, the Activity [5] was greater than 40%.
In the case of `CCOC(=O)c1c(C)oc2cc(O)c(O)cc12`, the Activity [1] is reported as “inactive” and the Activity [2] is reported as “inactive”.
In the case of `Cc1oc2cc(OS(=O)(=O)O)c(OS(=O)(=O)O)cc2c1C(=O)O`, the Activity [3] is reported as “Active”, the Activity [4] is reported as “Active” and the Activity [7] is reported as 75%. For the same molecule, the Activity [5] was greater than 40%.
